Assay outcomes as filed in PubChem BioAssay.
FXN GAA850 act = increases GAA850 frataxin promoter reporter activity. HEK293 lucGAA850 FXN promoter luciferase reporter, 24 h; percent of 10 µM SAHA response. activation, % at 6 µM. 360,000 compounds, 0.56% hits. AID 540364;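 active means activation above the average of all compounds screened plus 3 SD, cutoff fixed separately per campaign, cut at about 7.5% in these data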
SR-BI DiI-HDL act = enhances SR-BI lipid uptake from DiI-HDL; CHO ldlA[mSR-BI] cells, DiI-HDL uptake fluorescence, 3 h; 100 = double the neutral-control signal; activation, % at 12.5 µM; 320,000 compounds, 0.096% hits; AID 504775;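 active means mean replicate activation of at least 60% and every replicate at or above 60%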
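Material: SR-BI-overexpressing, LDLR-lacking CHO cells; schedule: compound exposure 3 h, 37 °C; reagent: DiI-labelled HDL at 10 µg/mL final; technique: bottom-read fluorescence, 550/595 nm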
GASC-1 inh = human JMJD2C demethylase inhibition. 330,000 compounds, 0.069% hits. GST-JMJD2C(1-420) H3K9me3 demethylation, DELFIA europium. inhibition, % at 2.35 µM. AID 2099. Q9H3R0;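 active means more than half of a compound's replicate wells show inhibition beyond 50%, single wells judged on their own value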;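 further: signal counts dimethyl H3K9 product captured on neutravidin plate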
AHR activator = human AHR activation | P35869 | AHR-responsive luciferase reporter cells, luminescence | activation, % at 5 µM | 320,000 compounds, 2.5% hits; in the data active means activation above about 47%
Target sequence (P35869 whole entry, looked up): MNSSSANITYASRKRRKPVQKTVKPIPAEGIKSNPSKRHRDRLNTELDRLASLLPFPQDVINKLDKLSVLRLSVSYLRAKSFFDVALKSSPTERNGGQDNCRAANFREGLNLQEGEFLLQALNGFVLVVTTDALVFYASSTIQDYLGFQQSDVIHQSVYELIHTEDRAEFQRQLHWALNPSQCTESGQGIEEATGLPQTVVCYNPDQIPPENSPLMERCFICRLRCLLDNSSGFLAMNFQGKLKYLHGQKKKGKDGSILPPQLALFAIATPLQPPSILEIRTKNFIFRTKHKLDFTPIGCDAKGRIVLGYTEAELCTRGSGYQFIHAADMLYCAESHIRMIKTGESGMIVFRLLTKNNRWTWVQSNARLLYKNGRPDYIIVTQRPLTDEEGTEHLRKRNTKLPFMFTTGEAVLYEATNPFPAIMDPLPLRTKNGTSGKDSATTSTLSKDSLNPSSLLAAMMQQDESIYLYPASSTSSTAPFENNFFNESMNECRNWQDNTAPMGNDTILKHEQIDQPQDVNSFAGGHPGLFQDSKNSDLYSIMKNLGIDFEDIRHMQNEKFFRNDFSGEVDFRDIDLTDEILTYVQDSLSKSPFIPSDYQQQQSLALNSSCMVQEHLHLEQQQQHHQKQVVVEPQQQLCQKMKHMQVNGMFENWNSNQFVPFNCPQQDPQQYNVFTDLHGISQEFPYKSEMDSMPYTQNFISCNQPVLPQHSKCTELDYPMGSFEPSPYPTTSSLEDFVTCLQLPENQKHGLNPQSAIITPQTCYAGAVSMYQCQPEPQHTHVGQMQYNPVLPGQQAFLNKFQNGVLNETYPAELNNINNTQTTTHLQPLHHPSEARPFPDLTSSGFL
SR-BI DiI inh = blocks mouse SR-BI lipid uptake from DiI-HDL; 320,000 compounds, 0.96% hits; inhibition, % at 12.5 µM; ldlA[mSR-BI] CHO cells, DiI-HDL uptake fluorescence, 3 h; Q61009;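 active means mean replicate inhibition of at least 70% and a set share of replicates each scoring 70 or more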
A number is an active result; n = inactive; x = no result shown. Shown are actives, neighbours in structure and some others; about 3.7% of the full set was active somewhere.

SMILES | FXN GAA850 act | SR-BI DiI-HDL act | GASC-1 inh | AHR activator | SR-BI DiI inh
CC(C)(C)c1ccc(OCCCC(=O)NNC(=O)c2ccccc2O)cc1 | n | n | n | n | 120
COc1ccc(C(=O)CCC(C)(C)[N+](=O)[O-])cc1OC | n | n | n | n | n
CC(Oc1ccccc1)C(=O)Nc1ccccc1O (stereo not drawn) | n | n | n | 49.5 | n
Cc1cccc(C)c1N(CC(=O)N/N=C/c1cc(Br)c(C)o1)S(C)(=O)=O | n | n | n | n | n
C=CC[n+]1c(/C=C2\C=Cc3cc(C)ccc3N2CC)ccc2ccccc21 | n | n | n | n | 80
C[C@H]1CN([C@@H](C)CO)C(=O)CCCn2nncc2CO[C@H]1CN(C)C(=O)c1cc(-c2ccccc2)on1 | n | x | x | x | x
Cc1ccc(C)c2nc3sc(C(=O)N4CCOCC4)c(N)c3cc12 | n | n | n | n | n
Cc1cccc(NC(=O)c2cnc3sccn3c2=O)c1 | n | n | n | 67.7 | n
COc1ccc(Nc2ncnc3sc(C)cc23)c(OC)c1 | n | n | n | n | n
CCc1ccc(NC(=O)CSc2nnnn2-c2cccnc2)cc1 | n | n | n | 63 | n
COc1ccccc1N(C)S(=O)(=O)c1ccc(Cl)c(C(=O)NNC(=O)c2ccccc2O)c1 | n | n | n | n | 80.7
Cc1cc(N2CCC(C)CC2)n2nc(C)c(-c3ccccc3)c2n1 | n | n | n | n | 75
COc1ccc(-c2coc3cc(OC)cc(O)c3c2=O)cc1 | n | n | n | n | n
O=C(Nc1cccnc1)c1cc(-c2ccc(Br)cc2)nc2ccccc12 | n | n | n | n | 87
COc1ccc(/C=N/NC(=O)c2ccc(Br)cc2)c(OC)c1 | n | n | n | n | 83.2
COc1cc(/C=N/Nc2nncc3ccccc23)cc(OC)c1OC | n | n | n | n | n
O=[N+]([O-])c1ccccc1/C=C/c1ccc2ccccc2n1 | n | n | n | 75 | n
Cc1ccc(NC(=S)c2nc3ccccc3[nH]2)cc1 | n | n | n | n | 77
CSCCC(NC(=O)c1ccccc1Cl)C(=O)NNC(=O)c1ccccc1O (stereo not drawn) | n | n | n | 57.6 | n
NC(=S)N1OC[C@@H]2COc3ccc4ccccc4c3[C@@H]21 | n | n | n | n | n
Cc1cc2c(cc1S(=O)(=O)CCC(=O)NCCc1ccccc1)OCC(=O)N2 | n | n | n | n | n
CC[C@H](C)[C@@H](C(=O)NCCCCCCCCCCC(=O)N1CCN(C(=O)OC(C)(C)C)CC1)n1cc(CCCCCNC(=O)OC(C)(C)C)nn1 | n | n | n | n | 70.7
COc1cccc(CNC(=O)CCC2CCCN(C(=O)c3ccc(OC)o3)C2)c1 (stereo not drawn) | n | x | n | n | x
COc1ccc(N2CC(C(=O)Nc3cccc(C)n3)CC2=O)cc1 (stereo not drawn) | n | n | n | n | n
O=C(NC(=S)Nc1nc2c(s1)CSc1ccccc1-2)c1ccccc1 | n | n | n | 69.4 | n
SMILES | FXN GAA850 act | SR-BI DiI-HDL act | GASC-1 inh | AHR activator | SR-BI DiI inh
COCCNc1oc(/C=C/c2ccccc2)nc1C#N | n | n | n | n | n
CCOC(=O)c1c(N)sc(C(=O)OC)c1C | n | n | n | n | n
COc1cc([N+](=O)[O-])ccc1NC(=O)NCc1ccco1 | n | n | n | n | 72
Cc1ccc(NC(=O)CCc2c(C)nn(-c3ccc(N4CCCCC4)nn3)c2C)cc1 | n | n | x | n | n
Cc1c(C2(O)CCCCC2)[nH]c2cc(C(F)(F)F)ccc12 | n | n | n | 48 | n
Nc1cccc2c1C(=O)N(CCOc1ccccc1F)C2=O | n | n | n | 76.6 | n
Cc1cccc(NC(=O)CNC(=O)c2cccc(-n3cccc3)c2)c1C | n | n | n | n | n
O=C(Nc1ccc(N2CCCC2)cc1)c1cc2ccccc2o1 | n | n | n | n | 72
C[C@@H](C(=O)NCCc1c[nH]c2ccccc12)[C@H]1C[C@]1(C)[C@H](NC(=O)OCc1ccccc1)c1ccccc1 | n | n | n | n | n
CCOc1ccc(CCNC(=O)CN2CCN(Cc3ccccc3C)C2=O)cc1OCC | n | n | n | n | 79.2
COc1ccc(NC(=O)c2sccc2C)cn1 | n | n | n | n | n
Cc1ccc(S(=O)(=O)N/N=C\c2cn(-c3ccccc3)nc2-c2ccccc2)cc1 | n | n | n | n | n
COc1cc(/C=N/NC(=O)c2cc(C)oc2C)ccc1OCc1ccccc1 | n | n | n | n | 78.7
CC(O)(C#CCN1CCCCCC1)c1ccccc1 (stereo not drawn) | n | n | n | 66 | n
Cc1ccc(OCC(=O)N/N=C/c2ccccc2)c([N+](=O)[O-])c1 | n | n | n | x | n
Brc1ccc2[nH]c3c(c2c1)CCC3 | n | n | n | n | n
O=C(Nc1nccs1)c1ccc2ccccc2c1 | n | n | n | 53.9 | n
Cc1cccc(NC(=O)C2CCN(S(=O)(=O)c3c(C)nn(C)c3C)CC2)n1 | n | x | n | n | x
CC(=O)c1ccc(COC(=O)Cc2ccc([N+](=O)[O-])cc2)cc1 | n | n | n | n | n
Cc1ccc2nc(NC(=O)c3ccc(N4C(=O)CCC4=O)cc3)sc2c1 | n | n | n | n | 77
Cc1cc(C)cc(NC(=O)CN(Cc2ccccc2)S(C)(=O)=O)c1 | n | n | n | n | n
N#Cc1c(NC(=O)CSC2=NCCS2)sc2c1CCCC2 | n | n | n | n | 81.9
CC(=O)Nc1ccc(NC(=O)C(F)(F)F)cc1 | n | n | n | n | n
O=C(CCc1ccc(S(=O)(=O)NCc2ccccc2)cc1)NCc1ccc2c(c1)OCO2 | n | n | 52 | n | n
COc1ccc2c(=O)c3c(=O)n(Cc4ccco4)c(-c4ccccc4)nc3oc2c1 | n | n | n | n | n
SMILES | FXN GAA850 act | SR-BI DiI-HDL act | GASC-1 inh | AHR activator | SR-BI DiI inh
CC(=O)c1cccc2c(O)c(C3=Nc4ccccc4C3=O)[nH]c12 | n | n | n | 60.8 | n
O=C(N/N=C/c1cc([N+](=O)[O-])ccc1O)c1cccc2ccccc12 | n | n | n | n | 128.8
COc1ccc(NC(=S)N2CCN(C)CC2)cc1 | n | x | n | n | x
CCOC(=O)c1sc(-c2ccccc2)cc1NC(=O)Nc1ccc([N+](=O)[O-])cc1 | n | n | n | n | 78
O=C(Nc1nccs1)c1ccc(-c2ccc(F)cc2)o1 | n | n | n | n | n
Cc1ccc(N=Nc2c(N)nn3c(C)cc(C)nc23)cc1 | n | n | n | 58 | n
CC1=C/C(=N\OS(=O)(=O)c2ccccc2)C(C)=CC1=O | n | n | n | n | 79
Cc1ccc2nc(SCC3CCCCO3)[nH]c2c1 (stereo not drawn) | n | x | n | 51 | x
Cc1cc(C(=O)Nc2ccc(F)cc2)c2ccccc2n1 | n | n | n | 56 | n
